The test system of series [1] is RBL-2H3. The series can be described thus: Antiallergic activity in rat RBL2H3 cells assessed as inhibition of IgE/Ag-induced beta-hexosaminidase activity at 100 uM incubated for 30 mins by spectrophotometric analysis. In kind it is functional, cell-based. A digest of the protocol: (§1)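 RBL-2H3 cells (2 × 10⁵/well) were sensitized overnight with anti-DNP IgE at 200 ng/mL and washed twice in PIPES buffer (25 mM PIPES, pH 7.2, 0.1% BSA, 1 mM CaCl₂, 5.6 mM glucose). They were pretreated 30 min at 37 °C with compound, then challenged with DNP-HSA 25 ng/mL for 15 min at 37 °C and chilled on ice. Supernatant was mixed with p-nitrophenyl-N-acetyl-glucosaminide in 0.1 M citrate pH 4.5 for 1 h at 37 °C. Reaction was stopped with 0.1 M carbonate pH 10.5 and read at 405 nm. Mean ± S.D. of three independent experiments, each in triplicate.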

Series [2] has as its system RBL-2H3. The series can be described thus: Antiallergic activity in rat RBL2H3 cells assessed as inhibition of IgE/Ag-induced beta-hexosaminidase activity incubated for 30 mins by spectrophotometric analysis. Format: functional, cell-based. The note with it: for IC50: RBL-2H3, 0.5 h. A digest of the protocol: as §1
Series [3] concerns RBL-2H3. The series can be described thus: Cytotoxicity against rat RBL2H3 cells at 50 to 100 uM after 24 hrs by Ez-cytox assay. Format: cell-based. As to conditions: rbl-2h3, 24 h. A digest of the protocol: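 IgE-sensitized RBL-2H3 cells (overnight, 200 ng/mL DNP-specific IgE) were exposed to compound at 0, 50 or 100 concentrations at 37 °C for 23–24 h. EZ-Cytox reagent was added at 10% of volume for 1 h at 37 °C and absorbance read at 450 nm. Viability is given as % of untreated control; mean ± S.D. of three independent experiments, each in triplicate.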

The subject of series [4] is RBL-2H3. Description: Antiallergic activity in rat RBL2H3 cells assessed as inhibition of IgE/Ag-induced beta-hexosaminidase activity at 50 uM incubated for 30 mins by spectrophotometric analysis. In kind it is functional, cell-based. A digest of the protocol:
as §1

SMILES strings stand for the structures. Active and inactive are the calls of the source. No cut-off for these calls is given here.

One may read the IC50 as the concentration needed to halve the response being measured.

In the case of `Cc1ccc(-c2nnc(CSC([Si](C)(C)C)[Si](C)(C)C)o2)cc1`, in series [1], the inhibition result is “Active”. For the same compound, the inhibition result in series [2] was “Dose-dependent effect”.

Consider `C[Si](C)(C)C([Si](C)(C)C)S(=O)(=O)Cc1nnc(-c2ccccc2)o1`, for which the inhibition entry in series [1] was “Active”. In series [2], the inhibition entry was “Dose-dependent effect” and the IC50 was 37.2 µM. The Activity result in series [3] was “Non-toxic”.

Turning to `C[Si](C)(C)C([Si](C)(C)C)S(=O)(=O)Cc1nnc(-c2ccc(Cl)cc2)o1`, the inhibition entry in series [1] is “Active”. Further, in series [2], the inhibition entry was “Dose-dependent effect” and the half-inhibitory concentration (IC50) was determined as 75.5 µM. For the same compound, the Activity result in series [3] was “Non-toxic”.

Take `C[Si](C)(C)C(SCc1nnc(-c2ccccc2)o1)[Si](C)(C)C`: the inhibition result in series [1] is “Active”. In series [2], the inhibition entry is “Dose-dependent effect” and the IC50 was found to be 98.8 µM. Also, the inhibition entry in series [4] was “Active”.

Turning to `C[Si](C)(C)C(SCc1nnc(-c2ccc(Cl)cc2)o1)[Si](C)(C)C`, the inhibition entry in series [1] was “Active”. Moreover, the inhibition entry in series [2] was “Dose-dependent effect”.

On to `Cc1ccc(-c2nnc(CS(=O)(=O)C([Si](C)(C)C)[Si](C)(C)C)o2)cc1`, for which the inhibition result in series [1] was “Active”. Besides, in series [2], the inhibition result is “Dose-dependent effect” and the 50% inhibitory concentration (IC50) is 62.3 µM. In addition, the Activity entry in series [3] is recorded as “Non-toxic”.

(Values after ChEMBL document CHEMBL2331352, “Syntheses and anti-allergic activity of 2-((bis(trimethylsilyl)methylthio/methylsulfonyl)methyl)-5-aryl-1,3,4-oxadiazoles” (Eur J Med Chem, 2013).)
